According to ChEMBL document CHEMBL1129982, “Structure-activity relationships in a series of orally active gamma-hydroxy butenolide endothelin antagonists” (J Med Chem, 1997):
Blank lines part the entries; values can stand above or below the compound they belong to.

Key:
[1] = Time to reach maximum observed concentration in oral (5 mg/kg) fed dogs; type: ADME, organism-based, Canis lupus familiaris; details: dog, in vivo
Method in brief: (§1)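 Three-way crossover in four male beagles: single 2.5 mg/kg iv dose (fed) or 5 mg/kg oral capsule, fed or fasted. Serial heparinized plasma taken up to 24 h. Drug isolated by reverse-phase SPE, quantified by C18 HPLC with fluorescence (ex 312, em 430 nm), LOQ 10 ng/mL. Noncompartmental analysis. […] AUC by trapezoidal rule extrapolated to infinity. F from dose-normalized po/iv AUC ratio.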

[2] = Mean of apparent terminal phase elimination half-life in oral (5 mg/kg) fed dogs; type: ADME, organism-based, Canis lupus familiaris; details: dog, in vivo; method in brief: as §1
[3] = Area under the concentration-time curve from time zero to infinity in oral (5 mg/kg) fed dogs; type: ADME, organism-based, Canis lupus familiaris; details: dog, in vivo; method in brief: as §1
[4] = Maximum observed concentration in oral (5 mg/kg) fasted dogs; type: ADME, organism-based, Canis lupus familiaris; set-up: dose 5 mg/kg, route oral; details: dog, in vivo; method in brief: as §1
[5] = Mean of apparent terminal phase elimination half-life after intravenous administration of 2.5 mg/kg in dogs; type: ADME, organism-based, Canis lupus familiaris; set-up: dose 2.5 mg/kg, route intravenous; details: dog, in vivo
Method in brief: (§2)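 Four male beagle dogs, fed, single 2.5 mg/kg iv dose within a three-way crossover. Serial heparinized plasma sampled to 24 h. Drug recovered by reverse-phase solid-phase extraction and measured by HPLC with fluorescence detection (ex 312, em 430 nm); LOQ 10 ng/mL.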

[6] = Time to reach maximum observed concentration in oral (5 mg/kg) fasted dogs; type: ADME, organism-based, Canis lupus familiaris; details: dog, in vivo; method in brief: as §1
[7] = Mean of apparent terminal phase elimination half-life in oral (5 mg/kg) fasted dogs; type: ADME, organism-based, Canis lupus familiaris; details: dog, in vivo; method in brief: as §1
[8] = Area under the concentration-time curve from time zero to infinity in oral (5 mg/kg) fasted dogs; type: ADME, organism-based, Canis lupus familiaris; details: dog, in vivo; method in brief: as §1
[9] = Absolute oral bioavailability in oral (5 mg/kg) fed dogs; type: ADME, organism-based, Canis lupus familiaris; details: dog, in vivo; method in brief: as §1
[10] = Area under the concentration-time curve from time zero to infinity after intravenous administration of 2.5 mg/kg in dogs; type: ADME, organism-based, Canis lupus familiaris; set-up: dose 2.5 mg/kg, route intravenous; details: dog, in vivo; method in brief: as §2
[11] = Maximum observed concentration in oral (5 mg/kg) fed dogs; type: ADME, organism-based, Canis lupus familiaris; set-up: dose 5 mg/kg, route oral; details: dog, in vivo; method in brief: as §1
[12] = Absolute oral bioavailability in oral (5 mg/kg) fasted dogs; type: ADME, organism-based, Canis lupus familiaris; details: dog, in vivo; method in brief: as §1
Rattus norvegicus = test: In vivo effect at 10 mg/kg on MABP in anesthetized ganglionic-blocked rats versus ET-1 (0.3 nmol/kg, iv) baseline; type: functional
Method in brief: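 Rats dosed orally by gavage at 10 mg/kg. Ganglionic blockade with mecamylamine given 15 min later (baseline MABP 80–90 mmHg). ET-1 challenge (0.3 nmol/kg iv) 15 min after that. Reduction of the peak pressor response, about 5 min post ET-1, scored against vehicle-treated controls.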

[13] = target: T1, Endothelin receptor type B (Homo sapiens, UniProt P24530); test: Inhibition of Endothelin B receptor mediated (ET-3) release of arachidonic acid from human cloned receptors expressed in CHO-K1 cells; type: cell-based
T1 sequence (P24530 whole entry): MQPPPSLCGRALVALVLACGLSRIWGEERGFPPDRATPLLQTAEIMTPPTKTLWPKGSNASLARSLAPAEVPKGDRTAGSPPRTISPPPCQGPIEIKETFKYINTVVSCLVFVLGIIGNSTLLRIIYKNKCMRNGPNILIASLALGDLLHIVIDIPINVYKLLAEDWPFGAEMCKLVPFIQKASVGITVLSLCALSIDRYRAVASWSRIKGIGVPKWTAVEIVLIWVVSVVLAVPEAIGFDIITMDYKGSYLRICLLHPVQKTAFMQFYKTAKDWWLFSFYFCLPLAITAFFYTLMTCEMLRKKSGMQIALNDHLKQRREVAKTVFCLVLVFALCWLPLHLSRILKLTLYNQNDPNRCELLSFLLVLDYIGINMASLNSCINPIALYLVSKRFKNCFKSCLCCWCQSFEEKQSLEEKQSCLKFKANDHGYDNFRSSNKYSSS
Method in brief: (§3)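 Arachidonic acid release assay. ETA: rabbit renal artery vascular smooth muscle cells stimulated with ET-1. ETB: recombinant human receptors in CHO-K1 cells stimulated with ET-3.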

[14] = target: T1, Endothelin receptor type B; test: Inhibition of Endothelin B receptor mediated (ET-3) release of arachidonic acid from human cloned receptors / CHO-K1 cells; In active; type: cell-based; method in brief: as §3
[15] = target: T1, Endothelin receptor type B; test: Binding affinity against human cloned Endothelin B receptor expressed in CHO-K1 cells; type: cell-based
Method in brief: (§4)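 Radioligand binding to cloned human ETA (Ltk⁻ cells) and ETB (CHO-K1 cells) receptors. […] Selectivity expressed as ETB IC50/ETA IC50.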

[16] = target: Endothelin receptor, ET-A/ET-B (Homo sapiens) (UniProt P24530+P25101); test: Selectivity of compound on ET B with respect to ET A receptor; type: protein assay; method in brief: as §4
Endothelin-1 receptor = target: T2, Endothelin-1 receptor (Homo sapiens, UniProt P25101); test: Binding affinity against human cloned endothelin A receptor expressed in LTK-cells; type: cell-based
T2 sequence (P25101 whole entry): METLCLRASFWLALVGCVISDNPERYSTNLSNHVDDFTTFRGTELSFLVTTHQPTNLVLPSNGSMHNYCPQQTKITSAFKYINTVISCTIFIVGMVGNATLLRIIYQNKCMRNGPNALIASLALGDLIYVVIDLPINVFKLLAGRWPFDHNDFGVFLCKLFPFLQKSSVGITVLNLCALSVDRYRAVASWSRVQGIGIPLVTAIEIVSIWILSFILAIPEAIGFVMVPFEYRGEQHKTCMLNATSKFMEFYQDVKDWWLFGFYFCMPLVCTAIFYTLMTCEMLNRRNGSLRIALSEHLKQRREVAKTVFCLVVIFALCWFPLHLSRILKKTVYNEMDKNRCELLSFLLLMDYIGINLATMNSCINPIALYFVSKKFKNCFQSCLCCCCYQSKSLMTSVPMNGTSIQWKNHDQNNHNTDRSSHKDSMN
Method in brief: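 Radioligand binding to cloned human ETA (Ltk⁻ cells) and ETB (CHO-K1 cells) receptors. Selectivity expressed as ETB IC50/ETA IC50.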

SMILES: COc1ccc(C(=O)/C(Cc2cc(OC)c(OC)c(OC)c2)=C(\C(=O)[O-])c2ccc3c(c2)OCO3)cc1C.[Na+]
Pressor response (Rattus norvegicus): 53% | IC50 [13]: 1900 nM

SMILES: COc1ccc(C(=O)/C(Cc2ccccc2)=C(\C(=O)[O-])c2ccc3c(c2)OCO3)cc1.C[N+](C)(C)CCO
Pressure response (Rattus norvegicus): 80% | IC50 [13]: 22000 nM

SMILES: COc1ccc(C(=O)/C(Cc2ccccc2)=C(\C(=O)[O-])c2cc(OC)c3c(c2)OCO3)cc1.[Na+]
Pressor response (Rattus norvegicus): 76% | IC50 [13]: 15700 nM

SMILES: COc1ccc(C2(O)OC(=O)C(c3cc(OC)c4c(c3)OCO4)=C2Cc2cc(OC)c(OC)c(OC)c2)cc1 (stereo unspecified)
Selectivity [16]: 520 | IC50 (Endothelin-1 receptor): 0.5 nM | IC50 [15]: 260 nM

The remaining lines, values ahead:

Tmax [1]: 2.5 h | half-life [2]: 1.9 h | AUC(0-inf) [3]: 590 ng·h/mL | Cmax [4]: 1520 ng/mL | half-life [5]: 0.62 h | Tmax [6]: 0.69 h | half-life [7]: 1.2 h | AUC(0-inf) [8]: 2000 ng·h/mL | bioavailability [9]: 20% | AUC(0-inf) [10]: 1500 ng·h/mL | Cmax [11]: 480 ng/mL | bioavailability [12]: 67%
SMILES: COc1ccc(C2(O)OC(=O)C(c3ccc4c(c3)OCO4)=C2Cc2cc(OC)c(OC)c(OC)c2)cc1 (stereo unspecified) [PD-156707]

IC50 [14]: Not Active | IC50 [15]: 27000 nM
SMILES: O=C1OC(O)(c2ccc(Cl)cc2)C(Cc2ccccc2)=C1c1ccc2c(c1)OCO2 (stereo unspecified)

Selectivity [16]: 480 | IC50 (Endothelin-1 receptor): 0.5 nM | IC50 [15]: 240 nM
SMILES: COc1ccc(C2(O)OC(=O)C(c3ccc4c(c3)OCO4)=C2Cc2cc(OC)c(OC)c(OC)c2)cc1C (stereo unspecified)
